From ChEMBL document CHEMBL1127826, “Inhibitors of acyl-CoA:cholesterol acyltransferase (ACAT). 7. Development of a series of substituted N-phenyl-N'-[(1-phenylcyclopentyl)methyl]ureas with enhanced hypocholesterolemic activity” (J Med Chem, 1994)

Experiments:
[1] = biological target: T1, Acyl-CoA:cholesterol acyltransferase (Oryctolagus cuniculus, UniProt Q95214); assay: Tested for in vitro inhibition against Acyl coenzyme A:cholesterol acyltransferase of intestinal microsomes in cholesterol-fed rabbits; set-up: species or system Microsome
T1 sequence (Q95214 whole entry): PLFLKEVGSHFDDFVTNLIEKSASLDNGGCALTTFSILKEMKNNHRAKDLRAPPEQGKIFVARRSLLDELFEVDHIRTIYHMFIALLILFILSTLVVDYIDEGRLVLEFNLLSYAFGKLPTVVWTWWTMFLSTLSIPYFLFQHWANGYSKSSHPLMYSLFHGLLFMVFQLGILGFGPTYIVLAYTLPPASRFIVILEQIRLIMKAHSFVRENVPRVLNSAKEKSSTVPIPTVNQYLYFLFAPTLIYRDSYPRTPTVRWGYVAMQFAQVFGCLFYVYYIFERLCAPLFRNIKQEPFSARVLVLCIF
In short: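 Microsomes were prepared from intestine of cholesterol-fed rabbits. ACAT activity was measured using [1-14C]oleoyl-CoA as substrate. Each determination was run in triplicate.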

[2] = Compound was evaluated for the distribution coefficient at pH 7.4; format: physicochemical; conditions: octanol/water
Rattus norvegicus [3] = species: Rattus norvegicus; assay: Percent change in total cholesterol in peanut oil (5.5%)-, cholic acid (0.3%)-, Cholesterol (1.5%)-fed rats after a single dose.; format: functional
In short: (§1)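 Male Sprague-Dawley rats (200-225 g), n=5-7/group, given a single oral dose at 4 p.m. as a suspension in 1.5% CMC/0.2% Tween-20 in water (50 mg/kg); controls received vehicle alone. The rats then had free access to chow with peanut oil, cholesterol and cholic acid. At 8 a.m. next day they were bled by cardiac puncture under ether, and serum total cholesterol was measured as % change versus controls (unpaired two-tailed t-test).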

Rattus norvegicus [4] = assay: Compound was evaluated in experiment 1 for Change in High density lipoproteins at 0.3 (mg/kg) dose; format: functional
In short: (§2)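 Chronic model in male Sprague-Dawley rats (200-225 g). Rats were fed chow with peanut oil 5.5%, cholesterol 1.5% and cholic acid ad libitum for 2 weeks. Test article was given by gavage once daily (morning) in the second week, as a CMC/Tween aqueous suspension. Blood was taken by cardiac puncture under ether 24 h after the last dose. Plasma total, HDL and nonHDL cholesterol were measured with an Abbott VP analyzer using dextran sulfate precipitation, reported as mg/dL and % change from control. Controls were cholesterol-fed rats and rats switched to chow in week 2.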

Rattus norvegicus [5] = assay: Compound was evaluated in experiment 1 for Change in High density lipoproteins at 1.0 (mg/kg) dose; format: functional; in short: as §2
Rattus norvegicus [6] = assay: Compound was evaluated in experiment 1 for Change in total cholesterol at 0.3 (mg/kg) dose; format: functional; in short: as §2
Rattus norvegicus [7] = assay: Compound was evaluated in experiment 1 for Change in total cholesterol at 1.0 (mg/kg) dose; format: functional; in short: as §2
Rattus norvegicus [8] = assay: Compound was evaluated in experiment 1 for Change in total cholesterol at 10 (mg/kg) dose; format: functional; in short: as §2
Rattus norvegicus [9] = assay: Compound was evaluated in experiment 1 for Change in total cholesterol at 3.0 (mg/kg) dose; format: functional; in short: as §2
Rattus norvegicus [10] = assay: Compound was evaluated for the percentage change in total cholesterol in peanut oil (5.5%)-cholic acid (0.3%)-cholesterol (1.5%)-fed rats at 30 mg/kg; format: functional
Rattus norvegicus [11] = assay: Compound was evaluated in experiment 1 for Change in High density lipoproteins at 10 (mg/kg) dose; format: functional; in short: as §2
Rattus norvegicus [12] = assay: Compound was evaluated in experiment 1 for Change in High density lipoproteins at 3.0 (mg/kg) dose; format: functional; in short: as §2
Rattus norvegicus [13] = assay: Compound was evaluated in experiment 1 for change in non High density lipoprotein at the doses at 0.3 (mg/kg) dose; format: functional; in short: as §2
Rattus norvegicus [14] = assay: Compound was evaluated in experiment 1 for change in non High density lipoprotein at the doses at 10 (mg/kg) dose; format: functional; in short: as §2
Rattus norvegicus [15] = assay: Compound was evaluated in experiment 1 for change in non High density lipoprotein at the doses at 3.0 (mg/kg) dose; format: functional; in short: as §2
Rattus norvegicus [16] = assay: Compound was evaluated in experiment 1 for change in non High density lipoprotein at the doses at 1.0 (mg/kg) dose; format: functional; in short: as §2
Rattus norvegicus [17] = assay: Compound was evaluated in experiment 1 for High density lipoproteins at 0.3 (mg/kg) dose; format: functional; in short: as §2
Rattus norvegicus [18] = assay: Compound was evaluated in experiment 1 for High density lipoproteins at 1.0 (mg/kg) dose; format: functional; in short: as §2
Rattus norvegicus [19] = assay: Compound was evaluated in experiment 1 for High density lipoproteins at 10 (mg/kg) dose; format: functional; in short: as §2
Rattus norvegicus [20] = assay: Compound was evaluated in experiment 1 for High density lipoproteins at 3.0 (mg/kg) dose; format: functional; in short: as §2
Rattus norvegicus [21] = assay: Compound was evaluated in experiment 1 for non High density lipoproteins at 0.3 (mg/kg) dose; format: functional; in short: as §2
Rattus norvegicus [22] = assay: Compound was evaluated in experiment 1 for non High density lipoproteins at 1.0 (mg/kg) dose; format: functional; in short: as §2
Rattus norvegicus [23] = assay: Compound was evaluated in experiment 1 for non High density lipoproteins at 10 (mg/kg) dose; format: functional; in short: as §2
Rattus norvegicus [24] = assay: Compound was evaluated in experiment 1 for non High density lipoproteins at 3.0(mg/kg) dose; format: functional; in short: as §2
Rattus norvegicus [25] = assay: Compound was evaluated in experiment 1 for Total cholesterol at 0.3 (mg/kg) dose; format: functional; set-up: unit not given beside the values; in short: as §2
Rattus norvegicus [26] = assay: Compound was evaluated in experiment 1 for Total cholesterol at 1.0 (mg/kg) dose; format: functional; set-up: unit not given beside the values; in short: as §2
Rattus norvegicus [27] = assay: Compound was evaluated in experiment 1 for Total cholesterol at 10 (mg/kg) dose; format: functional; set-up: unit not given beside the values; in short: as §2
Rattus norvegicus [28] = assay: Compound was evaluated in experiment 1 for Total cholesterol at 3.0 (mg/kg) dose; format: functional; set-up: unit not given beside the values; in short: as §2
Rattus norvegicus [29] = assay: Compound was evaluated in experiment 2 for Change in total cholesterol at 1 (mg/kg) dose; N/C denotes 'No change'; format: functional, organism-based; in short: as §2
Rattus norvegicus [30] = assay: Compound was evaluated in experiment 2 for change in non High density lipoprotein at the doses at 1 (mg/kg) dose; format: functional, organism-based; in short: as §2
[31] = Solubility at 0.1 N HCl; format: physicochemical; conditions: read-out: S
[32] = Solubility at pH 4.0; format: physicochemical; conditions: buffer
[33] = Solubility at pH 7.4; format: physicochemical; conditions: buffer
Rattus norvegicus [34] = species: Rattus norvegicus; assay: Percent change in total cholesterol in peanut oil (5.5%) - cholic acid (0.3%) - Cholesterol (1.5%) fed rates after a single dose; format: functional; in short: as §1
Rattus norvegicus [35] = assay: Compound was evaluated for % reduction in plasma cholesterol in cholesterol fed rats at a dose of 25 mg/kg; format: functional
In short: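 Male Sprague-Dawley rats on a cholesterol-enriched diet. Dosing was either by gavage as a suspension in 1.5% carboxymethylcellulose/0.2% Tween-20 in water or in oleic acid, or given as a diet admixture. Result is % reduction in plasma cholesterol versus untreated controls given the same mode and vehicle. Significance threshold p < 0.05.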

Rattus norvegicus [36] = species: Rattus norvegicus; assay: Percent change in total cholesterol in peanut oil (5.5%) - cholic acid (0.3%) - Cholesterol (1.5%) fed rats after a single dose; format: functional; in short: as §1

CC(C)c1cccc(C(C)C)c1NC(=O)NCC1(c2cccc(CN)c2)CCCC1
IC50 [1]: 440 nM | logD ([2]; read-out: logD): 3.64 | Delta TC (Rattus norvegicus [3]): -49%

CCCCN(CCCC)Cc1cccc(C2(CNC(=O)Nc3c(C(C)C)cccc3C(C)C)CCCC2)c1
IC50 [1]: 16 nM | logD ([2]; read-out: logD): 6.05 | Change HDL -C (Rattus norvegicus [4]): 16% | Change HDL -C (Rattus norvegicus [5]): -16% | Change TC (Rattus norvegicus [6]): -14% | Change TC (Rattus norvegicus [7]): -12% | Change TC (Rattus norvegicus [8]): -4% | Change TC (Rattus norvegicus [9]): -34% | Delta TC (Rattus norvegicus [10]): -63% | Delta TC (Rattus norvegicus [3]): -25% | Change HDL -C (Rattus norvegicus [11]): -21% | Change HDL -C (Rattus norvegicus [12]): 8% | Change non HDL-C (Rattus norvegicus [13]): -15% | Change non HDL-C (Rattus norvegicus [14]): -3% | Change non HDL-C (Rattus norvegicus [15]): -36% | Change non HDL-C (Rattus norvegicus [16]): -12% | HDL-C (Rattus norvegicus [17]): 12 | HDL-C (Rattus norvegicus [18]): 10 | HDL-C (Rattus norvegicus [19]): 9 | HDL-C (Rattus norvegicus [20]): 12 | Non-HDL-C (Rattus norvegicus [21]): 258 | Non-HDL-C (Rattus norvegicus [22]): 266 | Non-HDL-C (Rattus norvegicus [23]): 293 | Non-HDL-C (Rattus norvegicus [24]): 194 | TC (Rattus norvegicus [25]): 271 | TC (Rattus norvegicus [26]): 276 | TC (Rattus norvegicus [27]): 302 | TC (Rattus norvegicus [28]): 206

CC(C)c1cccc(C(C)C)c1NC(=O)NCC1(c2cccc(CN(C)C)c2)CCCC1
Change TC (Rattus norvegicus [29]): No change | Change non HDL-C (Rattus norvegicus [30]): No change

CC(C)c1cccc(C(C)C)c1NC(=O)NCC1(c2cccc(CN(C)C)c2)CCCC1.Cl
IC50 [1]: 67 nM | logD ([2]; read-out: logD): 4.87 | Delta TC (Rattus norvegicus [10]): -46% | Delta TC (Rattus norvegicus [3]): -44%

CC(C)c1cccc(C(C)C)c1NC(=O)NCC1(c2ccccc2)CCCC1
solubility [31]: < 1 µg/mL | solubility [32]: < 1 µg/mL | solubility [33]: < 1 µg/mL | logD [2]: 5.16 | Delta TC (Rattus norvegicus [34]): -38% | Reduction (Rattus norvegicus [35]): 59%

CC(C)c1cccc(C(C)C)c1NC(=O)NCC1(c2cccc(CN3CCN(C)CC3)c2)CCCC1
IC50 [1]: 16 nM | logD ([2]; read-out: logD): 5.28 | Change HDL -C (Rattus norvegicus [4]): 2% | Change HDL -C (Rattus norvegicus [5]): 27% | Change TC (Rattus norvegicus [6]): 3% | Change TC (Rattus norvegicus [7]): -33% | Change TC (Rattus norvegicus [8]): -51% | Change TC (Rattus norvegicus [9]): -24% | Delta TC (Rattus norvegicus [10]): -66% | Delta TC (Rattus norvegicus [3]): -21% | Change HDL -C (Rattus norvegicus [11]): 60% | Change HDL -C (Rattus norvegicus [12]): 8% | Change non HDL-C (Rattus norvegicus [13]): 3% | Change non HDL-C (Rattus norvegicus [14]): -55% | Change non HDL-C (Rattus norvegicus [15]): -25% | Change non HDL-C (Rattus norvegicus [16]): -36% | HDL-C (Rattus norvegicus [17]): 12 | HDL-C (Rattus norvegicus [18]): 15 | HDL-C (Rattus norvegicus [19]): 19 | HDL-C (Rattus norvegicus [20]): 12 | Non-HDL-C (Rattus norvegicus [21]): 313 | Non-HDL-C (Rattus norvegicus [22]): 195 | Non-HDL-C (Rattus norvegicus [23]): 135 | Non-HDL-C (Rattus norvegicus [24]): 227 | TC (Rattus norvegicus [25]): 325 | TC (Rattus norvegicus [26]): 209 | TC (Rattus norvegicus [27]): 154 | TC (Rattus norvegicus [28]): 239

CC(C)c1cccc(C(C)C)c1NC(=O)NCC1(c2ccccc2C(F)(F)F)CCCC1
IC50 [1]: 18 nM | Delta TC (Rattus norvegicus [36]): -50%

CC(C)c1cccc(C(C)C)c1NC(=O)NCC1(c2ccc(F)cc2)CCCC1
IC50 [1]: 23 nM | Delta TC (Rattus norvegicus [36]): -57%

CC(C)c1cccc(C(C)C)c1NC(=O)NCC1(c2cccc(CN(CCO)CCO)c2)CCCC1
logD ([2]; read-out: logD): 3.55 | Delta TC (Rattus norvegicus [10]): -63% | Delta TC (Rattus norvegicus [3]): -33%
